Data reported in ChEMBL document CHEMBL3112425, “Design, synthesis, and structure-activity relationship studies of a potent PACE4 inhibitor” (J Med Chem, 2014).
Peptide text beside a SMILES is read from it. * marks the point of attachment. X1 = N=C(N)NC/C=C/CN*

Experiments:
Plasma = assay: Drug degradation in CD-1 mouse plasma at 0.5 ug/uL after 30 mins by MALDI-TOF MS analysis; assay type: ADME, cell-free; conditions: 0.5 h
Method in brief: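 For fragment mapping, 100 μg peptide was incubated in murine plasma at 37 °C. At each time point, plasma samples were quenched with 3% TFA. Proteins were precipitated with 2 volumes acetonitrile and centrifuged at 17 000g. Supernatants were analyzed by MALDI-TOF MS for C-terminally truncated fragments.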

[1] = Acute toxicity in human DU145 cells assessed as cell death/lysis at 100 uM after 4 hrs by LDH assay; assay type: cell-based, DU-145; conditions: read-out: INH
Method in brief: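 DU145 cells (RPMI 1640, 5% FBS, 37 °C, 5% CO2) plated; 24 h later peptides added at 100 μM. After 4 h, release of lactate dehydrogenase into the medium was quantified enzymatically with a commercial LDH cytotoxicity kit as the measure of acute membrane damage/lysis.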

[2] = molecular target: T1, Proprotein convertase subtilisin/kexin type 6 (Homo sapiens, UniProt P29122); assay: Inhibition of human recombinant PACE4 expressed in drosophila schneider 2 cells using pyroGlu-Arg-Thr-Lys-Arg-AMC as substrate after 1 hr
T1 sequence (P29122 whole entry): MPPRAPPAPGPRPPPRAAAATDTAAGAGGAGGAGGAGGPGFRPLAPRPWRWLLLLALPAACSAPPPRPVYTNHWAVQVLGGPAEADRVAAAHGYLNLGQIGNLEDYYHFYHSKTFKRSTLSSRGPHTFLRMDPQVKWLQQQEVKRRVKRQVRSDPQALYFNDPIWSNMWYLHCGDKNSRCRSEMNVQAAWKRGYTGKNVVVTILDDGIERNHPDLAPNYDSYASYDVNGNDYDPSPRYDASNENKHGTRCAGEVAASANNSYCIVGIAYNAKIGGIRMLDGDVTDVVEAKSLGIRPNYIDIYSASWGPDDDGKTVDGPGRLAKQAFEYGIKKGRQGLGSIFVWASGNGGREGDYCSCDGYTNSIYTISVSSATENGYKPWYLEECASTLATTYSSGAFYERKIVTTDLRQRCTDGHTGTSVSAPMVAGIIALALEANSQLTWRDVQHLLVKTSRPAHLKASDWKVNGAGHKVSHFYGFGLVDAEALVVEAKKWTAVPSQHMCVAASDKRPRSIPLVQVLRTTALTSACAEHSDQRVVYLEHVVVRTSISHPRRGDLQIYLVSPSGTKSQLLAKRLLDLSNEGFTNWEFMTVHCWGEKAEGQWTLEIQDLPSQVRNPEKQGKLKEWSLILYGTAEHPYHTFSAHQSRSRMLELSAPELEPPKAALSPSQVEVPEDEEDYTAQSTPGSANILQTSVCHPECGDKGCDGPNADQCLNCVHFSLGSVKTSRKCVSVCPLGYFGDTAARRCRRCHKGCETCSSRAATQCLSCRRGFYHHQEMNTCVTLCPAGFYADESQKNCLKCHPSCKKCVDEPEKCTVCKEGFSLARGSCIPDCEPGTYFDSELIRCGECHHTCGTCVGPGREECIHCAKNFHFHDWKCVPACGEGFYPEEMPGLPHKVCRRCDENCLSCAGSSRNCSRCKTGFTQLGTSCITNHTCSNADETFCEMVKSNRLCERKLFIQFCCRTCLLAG
Method in brief: (§1)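 Human enzymes were expressed in Drosophila S2 cells and purified. Fluorogenic pyroGlu-RTKR-AMC was used at fixed concentration with varied inhibitor, 37 °C over 1 h. Buffers: furin, 100 mM Hepes pH 7.5, 1 mM CaCl2, 1 mM β-mercaptoethanol, 1.8 mg/mL BSA; PACE4 and PC7, 20 mM Bis-Tris pH 6.5, 1 mM CaCl2, 1.8 mg/mL BSA; PC2, same buffer at pH 5.7. Ki from IC50 (Cheng–Prusoff), or apparent Ki (Morrison) for tight binders. Triplicate, mean ± SD.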

PC-3 = assay: Cytotoxicity against human PC3 cells after 72 hrs by MTT assay; assay type: functional, cell-based; conditions: PC-3, 72 h
Method in brief: (§2)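 Prostate cancer cells were kept in RPMI 1640 at 37 °C, 5% CO2, with 5% FBS for DU145 and 10% FBS for LNCaP and PC3. After 24 h, medium was changed and peptides added at various concentrations, up to 350 μM. Viability was read by MTT after 72 h treatment. IC50 from dose–response curves, triplicate, mean ± SEM.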

[3] = Half life in CD-1 mouse plasma at 0.5 ug/uL by RP-HPLC analysis; assay type: ADME, cell-free
Method in brief: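 Peptides at 0.5 μg/μL were incubated at 37 °C in heparinized plasma pooled from mixed-sex CD1 mice. At each time point the reaction was stopped with 1 M guanidinium-HCl, then acetonitrile, and proteins were spun out. Supernatant peptide AUC (RP-HPLC) was compared with non-incubated samples. Half-life came from a one-phase decay fit. Run ≥3 times, duplicate per time point.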

LNCaP = assay: Cytotoxicity against human LNCAP cells after 72 hrs by MTT assay; assay type: functional, cell-based; method in brief: as §2
Furin = Furin (Homo sapiens, UniProt P09958); assay: Inhibition of human recombinant furin expressed in drosophila schneider 2 cells using pyroGlu-Arg-Thr-Lys-Arg-AMC as substrate after 1 hr; method in brief: as §1
Furin, sequence (P09958 whole entry): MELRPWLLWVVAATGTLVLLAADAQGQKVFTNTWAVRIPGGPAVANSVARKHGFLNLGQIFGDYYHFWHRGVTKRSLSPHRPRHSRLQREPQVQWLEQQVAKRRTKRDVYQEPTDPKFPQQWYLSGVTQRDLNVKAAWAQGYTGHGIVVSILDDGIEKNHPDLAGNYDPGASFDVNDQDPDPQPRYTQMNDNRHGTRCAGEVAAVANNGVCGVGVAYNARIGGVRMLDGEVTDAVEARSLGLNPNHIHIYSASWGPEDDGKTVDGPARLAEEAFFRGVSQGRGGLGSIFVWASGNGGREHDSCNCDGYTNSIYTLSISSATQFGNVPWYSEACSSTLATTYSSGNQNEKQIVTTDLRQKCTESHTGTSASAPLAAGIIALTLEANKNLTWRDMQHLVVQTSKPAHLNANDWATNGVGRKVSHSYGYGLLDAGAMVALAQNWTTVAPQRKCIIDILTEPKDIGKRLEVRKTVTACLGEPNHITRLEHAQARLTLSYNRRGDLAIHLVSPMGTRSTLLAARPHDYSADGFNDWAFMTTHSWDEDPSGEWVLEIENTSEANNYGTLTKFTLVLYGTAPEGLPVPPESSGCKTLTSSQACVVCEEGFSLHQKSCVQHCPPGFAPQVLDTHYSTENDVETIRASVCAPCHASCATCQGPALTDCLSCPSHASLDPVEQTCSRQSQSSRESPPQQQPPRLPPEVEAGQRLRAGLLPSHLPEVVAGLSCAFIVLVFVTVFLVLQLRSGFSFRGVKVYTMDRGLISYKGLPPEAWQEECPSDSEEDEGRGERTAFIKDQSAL

[4] = molecular target: T2, Proprotein convertase subtilisin/kexin type 7 (Homo sapiens, UniProt Q16549); assay: Inhibition of human PC7 expressed in drosophila schneider 2 cells using pyroGlu-Arg-Thr-Lys-Arg-AMC as substrate after 1 hr; method in brief: as §1
T2 sequence (Q16549 whole entry): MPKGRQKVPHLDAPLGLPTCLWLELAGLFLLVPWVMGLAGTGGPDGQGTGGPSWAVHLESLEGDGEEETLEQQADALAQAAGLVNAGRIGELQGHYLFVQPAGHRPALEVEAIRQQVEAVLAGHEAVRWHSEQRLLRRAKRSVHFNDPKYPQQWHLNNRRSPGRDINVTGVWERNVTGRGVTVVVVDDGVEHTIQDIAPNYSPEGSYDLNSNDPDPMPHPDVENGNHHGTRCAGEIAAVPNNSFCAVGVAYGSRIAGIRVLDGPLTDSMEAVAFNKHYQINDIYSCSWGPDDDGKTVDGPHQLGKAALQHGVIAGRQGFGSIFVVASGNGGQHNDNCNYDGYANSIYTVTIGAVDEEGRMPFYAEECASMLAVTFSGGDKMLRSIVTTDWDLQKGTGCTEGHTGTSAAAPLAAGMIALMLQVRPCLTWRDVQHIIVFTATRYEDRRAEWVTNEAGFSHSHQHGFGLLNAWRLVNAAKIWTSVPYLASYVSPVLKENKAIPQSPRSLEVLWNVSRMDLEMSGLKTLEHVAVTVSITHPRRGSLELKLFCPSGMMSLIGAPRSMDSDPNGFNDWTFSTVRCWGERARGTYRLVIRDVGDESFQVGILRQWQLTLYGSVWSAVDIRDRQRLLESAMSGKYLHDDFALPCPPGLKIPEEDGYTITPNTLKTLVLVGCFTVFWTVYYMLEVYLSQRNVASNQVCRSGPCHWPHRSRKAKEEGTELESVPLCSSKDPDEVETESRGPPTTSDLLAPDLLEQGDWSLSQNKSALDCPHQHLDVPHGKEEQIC

## CC(=O)N[C@@H](CC(C)C)C(=O)N[C@@H](CC(C)C)C(=O)N[C@@H](CC(C)C)C(=O)N[C@@H](CC(C)C)C(=O)N[C@@H](CCCNC(=N)N)C(=O)N[C@H](C(=O)N[C@@H](CCCCN)C(=O)NC/C=C/CNC(=N)N)C(C)C (Ac-LLLLRVK-X1)
Plasma
  Stability: Unstable
[1]
  cytotoxicity at 4 h, 100 µM: < 5%
[2]
  Ki: 5.3 nM
PC-3
  IC50: 200000 nM
[3]
  half-life at 0.5 ug/uL: 7.2 h
LNCaP
  IC50: 70000 nM
Furin
  Ki: 27 nM
[4]
  Ki: 72 nM
